Experimental data from ChEMBL document CHEMBL2375208, “Structural, kinetic, and pharmacodynamic mechanisms of D-amino acid oxidase inhibition by small molecules” (J Med Chem, 2013).
Calls of active or inactive are those of the source. No cut-off for these calls is given here.

Tests used:
D-amino-acid oxidase [1] = molecular target: T1, D-amino-acid oxidase (Sus scrofa, UniProt P00371); test: Binding affinity to pig kidney DAAO using D-alanine as substrate
[2] = Drug uptake in C57BL/6 mouse cerebellum at 30 mg/kg, ip after 6 hrs by LC/MS/MS analysis; type: ADME, organism-based; set-up: dose 30 mg/kg, route intraperitoneal; details: read-out: Drug uptake
In short: (§1)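 Male C57BL/6 mice (20–30 g) were dosed ip in 50 mM phosphate buffer at 5 mL/kg, with controls given vehicle only. Regimens were 12 mg/kg once or repeated at 2, 4 and 6 h, 30 mg/kg, or 125 mg/kg. Mice were killed at set times. Cerebellar inhibitor and D-serine were measured in the same samples, D-serine by chiral LC/MS/MS. Initial rate was the slope over 0–2 h.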

D-amino-acid oxidase [3] = molecular target: T2, D-amino-acid oxidase (Homo sapiens, UniProt P14920); test: Binding affinity to human recombinant DAAO at 440 nm spectral modification by spectrophotometric analysis in presence of FAD
T2 sequence (P14920 whole entry): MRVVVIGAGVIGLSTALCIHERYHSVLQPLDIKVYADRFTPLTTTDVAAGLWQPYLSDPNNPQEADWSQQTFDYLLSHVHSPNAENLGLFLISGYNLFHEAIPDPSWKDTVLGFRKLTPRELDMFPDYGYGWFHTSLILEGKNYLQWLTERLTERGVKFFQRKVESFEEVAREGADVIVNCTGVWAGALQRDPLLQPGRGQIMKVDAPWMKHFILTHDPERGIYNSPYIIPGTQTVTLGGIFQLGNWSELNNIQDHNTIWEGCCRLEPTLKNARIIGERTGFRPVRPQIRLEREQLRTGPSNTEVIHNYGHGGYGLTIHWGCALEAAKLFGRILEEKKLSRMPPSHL
In short: (§2)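 Purified human recombinant DAAO holoenzyme (His-tagged construct expressed in E. coli, purified by nickel column and size exclusion) was titrated in its oxidized state with increasing inhibitor concentrations, without substrate turnover. Ligand-induced changes in the FAD visible absorption spectrum were read at the stated wavelength. Kd and SE came from nonlinear regression of absorbance-change saturation curves. Changes above 500 nm indicate a charge-transfer complex.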

D-amino-acid oxidase [4] = molecular target: T2, D-amino-acid oxidase; test: Binding affinity to human recombinant DAAO at 492 nm spectral modification by spectrophotometric analysis in presence of FAD
In short: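 Purified human recombinant DAAO, E. coli-expressed and purified on a nickel column then size exclusion, was titrated in the oxidized (holoenzyme) state with rising inhibitor concentrations up to saturation, without substrate turnover. Ligand-induced changes in the FAD visible absorption spectrum were followed. Kd with SE came from nonlinear regression of saturation curves of absorbance change against inhibitor concentration.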

D-amino-acid oxidase [5] = molecular target: T2, D-amino-acid oxidase; test: Binding affinity to human recombinant DAAO by stopped flow spectrophotometric analysis in presence of FAD
D-amino-acid oxidase [6] = molecular target: T2, D-amino-acid oxidase; test: Binding affinity to human recombinant DAAO at 600 nm spectral modification by spectrophotometric analysis in presence of FAD; in short: as §2
D-amino-acid oxidase [7] = molecular target: T2, D-amino-acid oxidase; test: Competitive inhibition of human recombinant DAAO after 1 hr by coupled enzyme assay in presence of D-serine
D-amino-acid oxidase [8] = molecular target: T2, D-amino-acid oxidase; test: Competitive inhibition of human recombinant DAAO by Michaelis-Menten plot analysis in presence of D-serine
Rattus norvegicus [9] = test: Inhibition of DAAO in ip dosed Sprague-Dawley rat assessed as cerebellum concentration of compound required for 50% accumulation of D-serine after 6 hrs by LC/MS/MS analysis; type: functional, organism-based
In short: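 Rats received different ip doses. Cerebellum D-serine and inhibitor concentrations were measured 6 h later. EC50 was the inhibitor concentration at half-maximal D-serine increase, from a sigmoidal dose–response fit.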

D-amino-acid oxidase [10] = molecular target: T2, D-amino-acid oxidase; test: Binding affinity to human recombinant DAAO at 444 nm spectral modification by spectrophotometric analysis in presence of FAD
In short: (§3)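 Oxidized holoenzyme of purified human recombinant DAAO, titrated with increasing inhibitor in the absence of substrate. Ligand-induced changes in the FAD visible absorption spectrum were read at fixed wavelengths. Kd and SE came from nonlinear regression of saturation of the absorbance change.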

D-amino-acid oxidase [11] = molecular target: T2, D-amino-acid oxidase; test: Binding affinity to human recombinant DAAO at 362 nm spectral modification by spectrophotometric analysis in presence of FAD; in short: as §3
D-amino-acid oxidase [12] = molecular target: T2, D-amino-acid oxidase; test: Binding affinity to human recombinant DAAO at 498 nm spectral modification by spectrophotometric analysis in presence of FAD; in short: as §3
[13] = Drug uptake in C57BL/6 mouse cerebellum at 125 mg/kg, ip after 3 hrs by LC/MS/MS analysis; type: ADME, organism-based; set-up: dose 125 mg/kg, route intraperitoneal; details: read-out: Drug uptake; in short: as §1
D-amino-acid oxidase [14] = molecular target: T2, D-amino-acid oxidase; test: Binding affinity to human recombinant DAAO at 395 nm spectral modification by spectrophotometric analysis in presence of FAD; in short: as §3
Mus musculus [15] = test: Inhibition of DAAO in C57BL/6 mouse assessed as increase in rate of D-serine accumulation in cerebellum at 125 mg/kg, ip by LC/MS/MS analysis; type: functional, organism-based; set-up: dose 125 mg/kg; in short: as §1
D-amino-acid oxidase [16] = molecular target: T2, D-amino-acid oxidase
D-amino-acid oxidase [17] = molecular target: T2, D-amino-acid oxidase; test: Binding affinity to human recombinant DAAO at 443 nm spectral modification by spectrophotometric analysis in presence of FAD; in short: as §2
D-amino-acid oxidase [18] = molecular target: T2, D-amino-acid oxidase; test: Binding affinity to human recombinant DAAO at 496 nm spectral modification by spectrophotometric analysis in presence of FAD; in short: as §2
[19] = Drug uptake in C57BL/6 mouse cerebellum at 12 mg/kg, ip after 2 hrs by LC/MS/MS analysis; type: ADME, organism-based; set-up: dose 12 mg/kg, route intraperitoneal; details: read-out: Drug uptake; in short: as §1
D-amino-acid oxidase [20] = molecular target: T2, D-amino-acid oxidase; test: Binding affinity to human recombinant DAAO at 520 nm spectral modification by spectrophotometric analysis in presence of FAD
Mus musculus [21] = organism: Mus musculus; details: C57BL/6, Cerebellum, 12 mg/kg
[22] = Drug uptake in C57BL/6 mouse cerebellum at 12 mg/kg, ip administered every 2 hrs by LC/MS/MS analysis; type: ADME, organism-based; set-up: dose 12 mg/kg, route intraperitoneal; details: read-out: Drug uptake; in short: as §1
Rattus norvegicus [23] = test: Metabolic stability in Sprague-Dawley rat at 3 to 10 mg/kg, po/10 mg/kg, ip by LC/MS/MS analysis; type: ADME, organism-based; set-up: dose 3-10 mg/kg, route intraperitoneal; details: in vivo
D-amino-acid oxidase [24] = molecular target: T2, D-amino-acid oxidase; test: Binding affinity to human recombinant DAAO at 490 nm spectral modification by spectrophotometric analysis in presence of FAD
D-amino-acid oxidase [25] = molecular target: T2, D-amino-acid oxidase; test: Inhibition of DAAO (unknown origin)
D-amino-acid oxidase [26] = molecular target: T1, D-amino-acid oxidase; test: Competitive inhibition of pig kidney DAAO in presence of D-alanine

T1 sequence (P00371 whole entry): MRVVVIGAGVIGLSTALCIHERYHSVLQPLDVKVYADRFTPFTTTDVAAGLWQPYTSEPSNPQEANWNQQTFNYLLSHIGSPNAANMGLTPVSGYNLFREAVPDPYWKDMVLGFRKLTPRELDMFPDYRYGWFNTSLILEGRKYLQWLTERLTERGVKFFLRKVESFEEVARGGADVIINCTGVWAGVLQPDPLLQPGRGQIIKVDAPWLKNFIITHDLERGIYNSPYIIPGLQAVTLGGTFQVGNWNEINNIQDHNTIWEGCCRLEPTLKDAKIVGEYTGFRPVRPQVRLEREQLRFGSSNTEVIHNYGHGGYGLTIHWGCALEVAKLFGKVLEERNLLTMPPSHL

O=C(O)c1ccc[nH]1
Kd (D-amino-acid oxidase [1]): 26000 nM

O=C(O)c1cc(CCc2ccc(Cl)cc2)c[nH]1
concentration at 6 h [2]: > 1000 nM

O=C(O)c1cc2occ(CCc3ccccc3)c2[nH]1
Kd (D-amino-acid oxidase [3]): 4800 nM
Kd (D-amino-acid oxidase [4]): 3700 nM
Kd (D-amino-acid oxidase [5]): 6000 nM
Kd (D-amino-acid oxidase [6]): 3200 nM
IC50 (D-amino-acid oxidase [7]): 219 nM
Ki (D-amino-acid oxidase [8]): 190 nM

Oc1noc2cc(Cl)c(Cl)cc12
Kd (D-amino-acid oxidase [5]): 1900 nM
EC50 (Rattus norvegicus [9]): 1500 nM
Kd (D-amino-acid oxidase [10]): 4200 nM
IC50 (D-amino-acid oxidase [7]): 3.09 nM
Ki (D-amino-acid oxidase [8]): 1.7 nM
Kd (D-amino-acid oxidase [11]): 3600 nM
Kd (D-amino-acid oxidase [12]): 4200 nM
concentration at 3 h [13]: < 1000 nM
Kd (D-amino-acid oxidase [14]): 4000 nM
inhibition (Mus musculus [15]): Active

O=C(O)c1ccccc1 [BENZOIC ACID]
Kd (D-amino-acid oxidase [4]): 2200 nM
Kd (D-amino-acid oxidase [5]): 2300 nM
IC50 (D-amino-acid oxidase [7]): 2090 nM
Ki (D-amino-acid oxidase [8]): 2000 nM
Kd (D-amino-acid oxidase [16]): 9000 nM

O=c1oc2ccccc2cc1O [3-HYDROXYCOUMARIN]
Kd (D-amino-acid oxidase [17]): 4000 nM
Kd (D-amino-acid oxidase [5]): 6300 nM
IC50 (D-amino-acid oxidase [7]): 34.7 nM
Ki (D-amino-acid oxidase [8]): 13 nM
Kd (D-amino-acid oxidase [18]): 5600 nM

O=C(O)c1cc2sccc2[nH]1
concentration at 2 h [19]: < 1000 nM
Kd (D-amino-acid oxidase [20]): 2500 nM
Kd (D-amino-acid oxidase [5]): 7000 nM
EC50 (Rattus norvegicus [9]): 500 nM
IC50 (D-amino-acid oxidase [7]): 5.37 nM
Ki (D-amino-acid oxidase [8]): 3.5 nM
inhibition (Mus musculus [21]): Active
concentration at 2 h [22]: > 1000 nM
Stability (Rattus norvegicus [23]): Unstable
Kd (D-amino-acid oxidase [24]): 130 nM
IC50 (D-amino-acid oxidase [25]): 5.37 nM

O=C(O)c1cc2ccccc2[nH]1 [INDOLE-2-CARBOXYLIC ACID]
Ki (D-amino-acid oxidase [26]): 3400 nM
